Data set [1] concerns the target T1, Muscarinic acetylcholine receptor M4 (Homo sapiens) (UniProt P08173).
T1 sequence (whole entry): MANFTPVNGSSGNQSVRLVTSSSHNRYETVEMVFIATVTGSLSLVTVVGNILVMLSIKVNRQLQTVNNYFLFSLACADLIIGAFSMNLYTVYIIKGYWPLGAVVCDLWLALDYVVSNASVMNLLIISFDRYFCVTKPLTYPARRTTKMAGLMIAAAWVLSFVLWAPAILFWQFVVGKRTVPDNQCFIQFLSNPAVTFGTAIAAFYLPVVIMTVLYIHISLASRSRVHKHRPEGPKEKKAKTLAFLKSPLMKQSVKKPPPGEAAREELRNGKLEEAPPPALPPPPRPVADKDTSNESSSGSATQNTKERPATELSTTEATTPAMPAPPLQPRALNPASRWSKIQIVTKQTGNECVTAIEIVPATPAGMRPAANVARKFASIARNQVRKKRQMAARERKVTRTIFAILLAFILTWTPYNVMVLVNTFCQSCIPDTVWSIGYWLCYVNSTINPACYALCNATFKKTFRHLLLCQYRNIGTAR
As to the kind of experiment: Positive allosteric modulation of human muscarinic acetylcholine M4/Gqi5 receptor expressed in CHO cells in presence of acetylcholine at EC20 concentration by calcium mobilization assay relative to control. Type of data set: functional, cell-based. The method in brief: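 CHO cells stably expressing human M4 with a chimeric Gq protein were tested by calcium mobilization in the presence of an EC20 fixed concentration of acetylcholine. EC50 values come from concentration-response curves. Efficacy is given as % of the maximal acetylcholine response. Each value is n = 1 independent experiment run in triplicate.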
In general terms: Calcium flux is commonly read through the fluorescence of an indicator in the cells.

The nature of data set [2]: Brain to plasma partition coefficient, Kp of the compound in Sprague-Dawley rat at 0.2 mg/kg, iv measured at […]. Type of data set: ADME, organism-based. Conditions: time 0.25 hrs; call rule not given here.
Data set [3] in a line: Intrinsic clearance in rat liver microsomes. Conditions: read-out: CLH. In general terms: Liver microsomes are a subcellular fraction often used to study metabolism.
The nature of data set [4]: Intrinsic clearance in human liver microsomes. Conditions: read-out: CLH.
Data set [5] deals with T2, Muscarinic acetylcholine receptor M4 (Homo sapiens, UniProt P08173).
T2 sequence (P08173 whole entry): T1 sequence (whole entry)
As to the kind of experiment: Positive allosteric modulation of human muscarinic acetylcholine M4/Gqi5 receptor expressed in CHO cells in presence of acetylcholine at EC20 concentration by calcium mobilization assay. Type of data set: functional, cell-based.

[6] abbreviates: filed as positive allosteric modulator.

Take `Cc1cc(C)c2c(n1)sc1c(N3CCCC3)nccc12`: the %max in data set [1] (setting [6]) was determined as 98%. Also, the concentration ratio (Kp) (as a rule, tissue or fluid exposure divided by exposure in the circulation) in data set [2] is listed as 37.1. The predicted hepatic clearance is 68 mL/min/kg in data set [3] and 19 mL/min/kg in data set [4]. As to `Cc1cc(C)c2c(n1)sc1c(NC3CC(c4ccncc4)C3)ncnc12` (stereo not given), in data set [1] (setting [6]), the %max was found to be 67%. The EC50 (usually the concentration that produces a half-maximal response) in data set [5] (read-out: EC50) was found to be 341 nM.

With `Cc1cc(C)c2c(n1)sc1c(-c3nccs3)ncnc12`, in data set [1] (setting [6]), the %max was found to be 62%. Take `Cc1cc(C)c2c(n1)sc1c(NCc3ccc(C(F)(F)F)cn3)ncnc12`: the concentration for a half-maximal effect (EC50) entry in data set [5] (cho) is on record as “Not Active”. In the case of `Cc1cc(C)c2c(n1)oc1c(N3CCCC3)ncnc12`, in data set [5] (cho), the concentration giving a half-maximal response (EC50) result is “Not Active”. For `Cc1cc(C)c2c(n1)oc1c(NC3CC3)ncnc12`, the %max in data set [1] (setting [6]) is 64%. As to `Cc1cc(C)c2c(n1)sc1c(NCc3ccc(S(C)(=O)=O)cc3)ncnc12`, the %max in data set [1] (setting [6]) worked out at 42%. In data set [2], this molecule returned a Kp of 0.45. The predicted hepatic clearance was 50 mL/min/kg in data set [3] and 12 mL/min/kg in data set [4].

`Cc1cc(C)c2c(n1)sc1c(N3CCC3)ncnc12`: the %max in data set [1] (setting [6]) was found to be 59%. The molecule also showed a Kp in data set [2] of 6.49. Besides, the figures for the predicted hepatic clearance in data set [3] and in data set [4] were 64 mL/min/kg and 20 mL/min/kg, respectively. In the case of `Cc1cc(C)c2c(n1)sc1c(NCc3ccc4c(c3)COC4)ncnc12`, the %max in data set [1] (setting [6]) came to 41%. Moreover, in data set [5] (read-out: EC50), the EC50 is 1140 nM. As for `Cc1cc(C)c2c(n1)sc1c(OCc3ccc(C(C)(C)O)cc3)ncnc12`, the %max in data set [1] (setting [6]) came to 40%. Moreover, the 50% effective concentration (EC50) in data set [5] (read-out: EC50) was 8740 nM. As to `Cc1cc(C)c2c(n1)sc1c(C3CC3)ncnc12`, the %max in data set [1] (setting [6]) was determined as 62%.

Consider `COc1ccc(C2CC2Nc2ncnc3c2sc2nc(C)cc(C)c23)cc1` (stereo not given), for which, in data set [1] (setting [6]), the %max stood at 61%. As for `Cc1cc(C)c2c(n1)oc1c(NC3CN(c4cc(Cl)ncc4Cl)C3)ncnc12`, the %max in data set [1] (setting [6]) was 49%.

For `Cc1cc(C)c2c(n1)sc1c(NC3CCCC3)nccc12`, the %max in data set [1] (setting [6]) came out at 71%. As for `Cc1cc(C)c2c(n1)sc1c(NCc3ccc4sccc4c3)ncnc12`, in data set [5] (cho), the 50% effective concentration (EC50) result is “Not Active”. For `Cc1cc(C)c2c(n1)sc1c(NCc3ccc(C(C)(C)O)cc3F)ncnc12`, the %max in data set [1] (setting [6]) was 74%. Further, in data set [5] (read-out: EC50), the EC50 was found to be 2320 nM. In the case of `Cc1cc(C)c2c(n1)oc1c(NCc3ccc(C(C)(C)O)cc3)ncnc12`, the concentration giving a half-maximal response (EC50) result in data set [5] (cho) is reported as “Not Active”. As to `Cc1cc(C)c2c(n1)sc1c(C3CCCCC3)ncnc12`, in data set [1] (setting [6]), the %max is 71%. Same read-out and setting: with `Cc1cc(C)c2c(n1)sc1c(NC3CN(c4ncc(C(F)(F)F)cn4)C3)ncnc12` the figure was 52%.

`Cc1cc(C)c2c(n1)sc1c(NCc3ccc(C(C)(C)O)cc3)ncnc12`: the %max in data set [1] (setting [6]) worked out at 76%.

Take `Cc1cc(C)c2c(n1)sc1c(NCc3ccc(OC(F)(F)F)cc3)ncnc12`: in data set [5] (cho), the EC50 result is given as “Not Active”. For the molecule `Cc1cc(C)c2c(n1)sc1c(C)ncnc12`, the %max in data set [1] (setting [6]) was found to be 58%. As to `Cc1cc(C)c2c(n1)sc1c(N3CCCC3)ncnc12`, the %max in data set [1] (setting [6]) was found to be 67%. This molecule also registered a Kp in data set [2] of 5.36. Also, the values for the predicted hepatic clearance in data set [3] and in data set [4] were 68 mL/min/kg and 18 mL/min/kg, respectively. `Cc1cc(C)c2c(n1)sc1c(C3CCN(C(=O)C4CC4)CC3)ncnc12`: the %max in data set [1] (setting [6]) stood at 62%.

Take `Cc1cc(C)c2c(n1)sc1c(NCc3ccc(-n4ccnc4)nc3)ncnc12`: the %max in data set [1] is 34%. In data set [5] (read-out: EC50), the EC50 came to 1560 nM. On to `Cc1cc(C)c2c(n1)sc1c(C3CCNCC3)ncnc12`, for which, in data set [1] (setting [6]), the %max was determined as 44%. On to `Cc1cc(C)c2c(n1)sc1c(N3CC4(COC4)C3)ncnc12`, for which the %max in data set [1] (setting [6]) was 84%. Besides, the Kp in data set [2] was 4.47. Further, the predicted hepatic clearance is 63 mL/min/kg in data set [3] and 18 mL/min/kg in data set [4].

As to `Cc1cc(C)c2c(n1)sc1c(NCc3cnc(C)nc3)ncnc12`, the %max in data set [1] (setting [6]) was 54%.

Regarding `Cc1cc(C)c2c(n1)sc1c(C3CCOCC3)ncnc12`, in data set [1] (setting [6]), the %max came to 99%. Besides, the 50% effective concentration (EC50) in data set [5] (read-out: EC50) stood at 152 nM.

On to `Cc1cc(C)c2c(n1)oc1c(NC3CCC3)ncnc12`, for which the %max in data set [1] (setting [6]) is 44%. For the molecule `Cc1ccc(CNc2ncnc3c2sc2nc(C)cc(C)c23)c(F)c1`, in data set [5] (cho), the EC50 entry was “Not Active”. Same read-out and setting: for `Cc1cc(C)c2c(n1)sc1c(C3CCN(CC4CC4)CC3)ncnc12` the value was “Not Active”. As for `Cc1cc(C)c2c(n1)sc1c(NCc3ccc(C(C)(C)O)cc3)nccc12`, the %max in data set [1] (setting [6]) stood at 101%. Besides, the concentration ratio (Kp) in data set [2] turned out to be 2.27. Moreover, the predicted hepatic clearance is 58 mL/min/kg in data set [3] and 15 mL/min/kg in data set [4].

As to `Cc1cc(C)c2c(n1)sc1c(NCc3ccc(OC(F)F)cc3)ncnc12`, in data set [1] (setting [6]), the %max worked out at 45%. The EC50 in data set [5] (read-out: EC50) came to 4010 nM.

Consider `Cc1cc(C)c2c(n1)sc1c(C3CCN(c4cncc(F)c4)CC3)ncnc12`, for which, in data set [5] (cho), the concentration giving a half-maximal response (EC50) result is given as “Not Active”. On the same count and under the same terms, with `COc1ccc(CNc2ncnc3c2oc2nc(C)cc(C)c23)cc1F` the entry was “Not Active”. Regarding `Cc1cc(C)c2c(n1)sc1c(NC3CN(c4ncc(C(F)(F)F)cn4)C3)nccc12`, in data set [1] (setting [6]), the %max came to 80%.

Turning to `Cc1cc(C)c2c(n1)sc1c(NCc3ccc4c(n3)CCC4)ncnc12`, the %max in data set [1] came out at 30%. Moreover, in data set [5] (read-out: EC50), the half-maximal effective concentration (EC50) stood at 2560 nM. As to `COc1ccc(CNc2nccc3c2sc2nc(C)cc(C)c23)cc1F`, the %max in data set [1] (setting [6]) is 90%. On the same count and under the same terms, for `Cc1cc(C)c2c(n1)sc1c(N3CC(F)(F)C3)ncnc12` the value was 69%. Regarding `Cc1cc(C)c2c(n1)sc1c(NCc3ncc(F)cn3)ncnc12`, in data set [1], the %max stood at 30%. In addition, the EC50 in data set [5] (read-out: EC50) was more than 10000 nM.

As for `Cc1cc(C)c2c(n1)sc1c(NCc3ccc(F)c(Cl)c3)ncnc12`, in data set [5] (cho), the concentration giving a half-maximal response (EC50) result is “Not Active”. Regarding `Cc1cc(C)c2c(n1)sc1c(N(C)C)nccc12`, in data set [1] (setting [6]), the %max stood at 82%. With `Cc1cc(C)c2c(n1)oc1c(NC3CN(c4ncc(C(F)(F)F)cn4)C3)ncnc12`, the 50% effective concentration (EC50) result in data set [5] (cho) is given as “Not Active”. Regarding `Cc1cc(C)c2c(n1)sc1c(NCc3ccc(CN4CCOCC4)cc3)ncnc12`, the %max in data set [1] (setting [6]) was found to be 47%. In addition, in data set [5] (read-out: EC50), the EC50 was 1110 nM.

`Cc1cc(C)c2c(n1)sc1c(N3CC4CC4C3)ncnc12` (stereo not given): the %max in data set [1] (setting [6]) is 75%. With `COCC1CN(c2ncnc3c2sc2nc(C)cc(C)c23)C1`, in data set [1] (setting [6]), the %max came out at 50%.

Take `Cc1cc(C)c2c(n1)sc1c(C3CCN(C(=O)C4(C)CC4)CC3)ncnc12`: in data set [1] (setting [6]), the %max turned out to be 72%. In addition, the EC50 in data set [5] (read-out: EC50) was found to be 234 nM. In data set [2], this molecule returned a Kp of 0.54. The figures for the predicted hepatic clearance in data set [3] and in data set [4] were 59 mL/min/kg and 11 mL/min/kg, respectively. Take `Cc1cc(C)c2c(n1)sc1c(NC3CCC3)nccc12`: in data set [1] (setting [6]), the %max was 90%. In data set [2], this molecule yielded a Kp of 10.4. The figures for the predicted hepatic clearance in data set [3] and in data set [4] were 69 mL/min/kg and 20 mL/min/kg, respectively. For `Cc1cc(C)c2c(n1)sc1c(NC3CCC3)ncnc12`, the %max in data set [1] (setting [6]) came to 76%.
